Assay results reported in PubChem BioAssay AID624289 (Broad Institute, 2012).
Several values for one entry are separate records, joined by “and”; a condition that tells them apart may be missing. Equal entries are not always repeated. Activity calls are given as the source filed them.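 The calls were made as follows: active = compounds lowering cell ATP signal with a fitted AC50 no higher than twice the top tested dose; inconclusive = flat curve with 30 to 70% signal loss, or poor fit; inactive = the rest.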

What was measured:
[1] = system: SK-MEL-5 viability, ATP luminescence (CellTiter-Glo), 24 h; assay: ATP-based cytotoxicity in parental melanoma cells – cell-based, CellTiter-Glo, dry powder samples, set 2, orthogonal assay for MITF inhibitor project, dose response (AID 624289)
In short: (§1)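 system = SK-MEL-5 human melanoma cells, parental line of primary-screen reporter | input = 3000 SK-MEL-5 cells per well | buffer or medium = phenol red-free growth medium | dosing = pinned compound dose series | times = 24 h compound treatment at 37 °C, 5 min read delay | signal = ATP luminescence, CellTiter-Glo | measure = cell viability inferred from cellular ATP level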

[2] = as above; settings: SK-MEL-5 viability, ATP luminescence (CellTiter-Glo), 24 h; at 35 µM (top of the series)
In short: as §1

SMILES | AC50 [1] | activity change, negative = inhibition [2]
NC1=CC(=O)c2ccccc2C1=O | 7.35 µM | 
COc1cccc(C2=C(NC(=O)c3ccccc3)C(=O)c3ccccc3C2=O)c1 | 19.1 µM | 
COc1ccc(C(=O)NC2=C(c3ccccc3)C(=O)c3ccccc3C2=O)cc1 | 21.5 µM | 
CC(=O)N(C)C1=C(N2CCCCC2)C(=O)c2ccccc2C1=O | 2.67 µM | 
O=C1C(NS(=O)(=O)c2ccc(Br)cc2)=C(c2ccccc2)C(=O)c2ccccc21 | 30.9 µM | 
O=C(NC1=C(N2CCSCC2)C(=O)c2ccccc2C1=O)c1ccc(Br)cc1 | 28.1 µM | 
O=C(NC1=C(c2ccccc2)C(=O)c2ccccc2C1=O)c1ccc(Br)cc1 | 28.9 µM | 
Cc1ccc(C(=O)NC2=C(c3ccc(OC(F)(F)F)cc3)C(=O)c3ccccc3C2=O)o1 | 29.5 µM | 
O=C(NC1=C(N2CCN(c3ccccc3)CC2)C(=O)c2ccccc2C1=O)c1ccccc1 | > 70 µM (inactive) | 
COc1ccc(C2=C(NC(=O)c3ccc(Cl)cc3)C(=O)c3ccccc3C2=O)cc1 | 25.2 µM | 
COc1ccc(C2=C(NC(=O)c3ccc(OC)cc3-c3cccc(OC)c3)C(=O)c3ccccc3C2=O)cc1 | > 70 µM (inactive) | 
CCN1CCN(C2=C(Nc3ccccc3)C(=O)c3ccccc3C2=O)CC1 | 14.2 µM | 
O=C(NC1=C(c2ccccc2)C(=O)c2ccccc2C1=O)c1ccco1 | 20.4 µM | 
O=C(NC1=C(c2ccc(OC(F)(F)F)cc2)C(=O)c2ccccc2C1=O)c1ccco1 | 23.1 µM | 
O=C1C(NS(=O)(=O)c2ccc(Br)s2)=C(N2CCSCC2)C(=O)c2ccccc21 | 29.1 µM | 
C=CCNC1=C(NCCCN2CCOCC2)C(=O)c2ccccc2C1=O | 33.1 µM | 
COC1=C(NS(=O)(=O)c2ccccc2)C(=O)c2ccccc2C1=O | 7.28 µM | 
O=C1C(NS(=O)(=O)c2ccc(Br)cc2)=C(N2CCSCC2)C(=O)c2ccccc21 | 32.5 µM | 
Cc1nc2ccccc2n1/N=C/c1ccc([N+](=O)[O-])s1 | 6.5 µM | 
O=C1C(NS(=O)(=O)c2ccccc2)=C(N2CCOCC2)C(=O)c2ccccc21 | 19.4 µM | 
CC(=O)NC1=C(c2ccccc2)C(=O)c2ccccc2C1=O | 15.2 µM | 
O=C1C(Nc2ccccc2)=C(N2CCN(c3ccccc3)CC2)C(=O)c2ccccc21 | > 70 µM (inactive) | 
C=CCNC1=C(N(C)C(C)=O)C(=O)c2ccccc2C1=O | 0.274 µM | 

SMILES | AC50 [1] | activity change, negative = inhibition [2]
CCN1CCN(C2=C(NS(=O)(=O)c3cccs3)C(=O)c3ccccc3C2=O)CC1 | 19.2 µM | 
COc1ccc(C2=C(NC(=O)c3ccccc3OC)C(=O)c3ccccc3C2=O)cc1 | > 70 µM (inactive) | 
O=C1C=C(Nc2ccccc2)C(=O)c2ccccc21 | 1.46 µM | 
COc1ccc(C2=C(NC(=O)c3ccc4ccccc4c3)C(=O)c3ccccc3C2=O)cc1 | > 70 µM (inactive) | 
CN1CCN(C2=C(NS(=O)(=O)c3ccc(Br)s3)C(=O)c3ccccc3C2=O)CC1 | 13.9 µM | 
CC(=O)N(C)C1=C(N2CCN(C)CC2)C(=O)c2ccccc2C1=O | 3.16 µM | 
O=C1C(NS(=O)(=O)c2ccc(Br)s2)=C(N2CCOCC2)C(=O)c2ccccc21 | 23.2 µM | 
O=C1C(NS(=O)(=O)c2ccc(Br)cc2)=C(N2CCN(c3ccccc3)CC2)C(=O)c2ccccc21 | 25.2 µM | 
COc1ccc(C(=O)NC2=C(c3ccc(OC)cc3)C(=O)c3ccccc3C2=O)cc1 | 15 µM | 
COc1ccc(C2=C(NC(=O)c3cccc(OC)c3)C(=O)c3ccccc3C2=O)cc1 | 24.4 µM | 
CC(=O)N(C)C1=C(N2CCOCC2)C(=O)c2ccccc2C1=O | 5.55 µM | 
CCN(CC)CCCNC1=C(Nc2ccccc2)C(=O)c2ccccc2C1=O | 21.1 µM | 
COc1cccc(-c2cc(C(=O)NC3=C(Cl)C(=O)c4ccccc4C3=O)ccc2OC)c1 | 22.4 µM | 
CCN1CCN(C2=C(NC(=O)c3ccccc3)C(=O)c3ccccc3C2=O)CC1 | 5.2 µM | 
O=C1C(NS(=O)(=O)c2ccc(Br)cc2)=C(N2CCOCC2)C(=O)c2ccccc21 | 12.2 µM | 
O=C(NC1=C(N2CCOCC2)C(=O)c2ccccc2C1=O)c1ccccc1 | 18.2 µM | 
CC(=O)NC1=C(c2cccc(Cl)c2)C(=O)c2ccccc2C1=O | 11.5 µM | 
CN1CCN(C2=C(Nc3ccccc3)C(=O)c3ccccc3C2=O)CC1 | 14.1 µM | 
C=C1C(=O)OC2C1CC/C(C)=C\CCC1(C)OC21 (centres undefined) | > 70 µM (inactive) | 
O=C(CNc1cccc2ccccc12)N/N=C/c1ccc([N+](=O)[O-])o1 | 19.8 µM | 
CCN(CC)CCCNC1=C(N(C)C(C)=O)C(=O)c2ccccc2C1=O | 3.19 µM | 
C=CCNC1=C(NCCCN(CC)CC)C(=O)c2ccccc2C1=O | 11.5 µM | 
Cc1ccc(C(=O)NC2=C(c3ccccc3)C(=O)c3ccccc3C2=O)o1 | 19.3 µM | 

SMILES | AC50 [1] | activity change, negative = inhibition [2]
CCN(CC)CCCCNC1=C(Nc2ccccc2)C(=O)c2ccccc2C1=O | 33.2 µM | 
COc1ccc(C2=C(NC(C)=O)C(=O)c3ccccc3C2=O)cc1 | 11.7 µM | 
CCN(CC)CCNC1=C(Nc2ccccc2)C(=O)c2ccccc2C1=O | 36.4 µM | 
CC(=O)NC1=C(c2ccc(Cl)cc2)C(=O)c2ccccc2C1=O | 15.8 µM | 
CCN1c2ccccc2NC2N=C(OC)C(c3ccccc3)C21 (centres undefined) | 11.1 µM | 
NC1=C(c2ccc(OC(F)(F)F)cc2)C(=O)c2ccccc2C1=O | > 70 µM (inactive) | 
C=CCNC1=C(NCCN(CC)CC)C(=O)c2ccccc2C1=O | 9.17 µM | 
CCN1CCN(C2=C(NS(=O)(=O)c3ccc(Br)s3)C(=O)c3ccccc3C2=O)CC1 | 26.1 µM | 
COc1ccc(C2=C(NC(=O)c3cccc(Cl)c3)C(=O)c3ccccc3C2=O)cc1 | 23.1 µM | 
CC(=O)NC1=C(c2ccc(Oc3ccccc3)cc2)C(=O)c2ccccc2C1=O | 14.2 µM | 
CN1CCN(C2=C(NC(=O)c3ccc(Br)cc3)C(=O)c3ccccc3C2=O)CC1 | 3.05 µM | 
O=C1C(NS(=O)(=O)c2ccc(Br)cc2)=C(N2CCCCC2)C(=O)c2ccccc21 | 32.6 µM | 
C=CCNC1=C(NCC=C)C(=O)c2ccccc2C1=O |  | -6.6% (inactive)
O=C1C(Nc2ccccc2)=C(N2CCOCC2)C(=O)c2ccccc21 | 29.3 µM and 24.5 µM | 
NC1=C(NC(=O)c2ccccc2)C(=O)c2ccccc2C1=O | 10.1 µM | 
O=C1C(NS(=O)(=O)c2ccc(Br)s2)=C(N2CCCCC2)C(=O)c2ccccc21 | 28.9 µM | 
C=CCNC1=C(Cl)C(=O)c2ccccc2C1=O | 5.18 µM and 7.1 µM | 
C=CCNC1=C(N2CCN(CC)CC2)C(=O)c2ccccc2C1=O | 20.1 µM | 
COc1ccc(C2=C(NC(=O)c3ccccc3Cl)C(=O)c3ccccc3C2=O)cc1 | 17.1 µM | 
C=CCNC1=C(N2CCCCC2)C(=O)c2ccccc2C1=O | 2.66 µM | 
CCN1CCN(C2=C(NS(=O)(=O)c3ccc(Br)cc3)C(=O)c3ccccc3C2=O)CC1 | 25.4 µM | 
C=CCNC1=C(N2CCSCC2)C(=O)c2ccccc2C1=O | 12.3 µM | 
CCN1CCN(C2=C(N(C)C(C)=O)C(=O)c3ccccc3C2=O)CC1 | 3.29 µM | 

SMILES | AC50 [1] | activity change, negative = inhibition [2]
COc1ccc(S(=O)(=O)N(C(C)=O)c2ccc(OC(C)=O)c3ccccc23)cc1[N+](=O)[O-] | 19.9 µM | 
CN1CCN(C2=C(NC(=O)c3ccccc3)C(=O)c3ccccc3C2=O)CC1 | 5.15 µM | 
C[C@@H](NC1=C(Nc2ccccc2)C(=O)c2ccccc2C1=O)c1ccccc1 | > 70 µM (inactive) | 
CN1CCN(C2=C(NS(=O)(=O)c3ccccc3)C(=O)c3ccccc3C2=O)CC1 | 11.1 µM | 
O=C(NC1=C(c2ccc(OC(F)(F)F)cc2)C(=O)c2ccccc2C1=O)c1ccccc1 | 24.3 µM | 
CN1CCN(C2=C(NS(=O)(=O)c3ccc(Br)cc3)C(=O)c3ccccc3C2=O)CC1 | > 70 µM (inactive) | 
C=CCNC1=C(N2CCN(C)CC2)C(=O)c2ccccc2C1=O | 20.1 µM | 
O=C(NC1=C(N2CCOCC2)C(=O)c2ccccc2C1=O)c1ccc(Br)cc1 | 15.9 µM | 
CC(=O)NC1=C(c2ccc3c(c2)oc2ccccc23)C(=O)c2ccccc2C1=O | 17.4 µM | 
O=C1C(NS(=O)(=O)c2cccs2)=C(N2CCOCC2)C(=O)c2ccccc21 | 21.1 µM | 
CCN1CCN(C2=C(NC(=O)c3ccc(Br)cc3)C(=O)c3ccccc3C2=O)CC1 | 3.7 µM | 
NC1=C(c2ccccc2)C(=O)c2ccccc2C1=O | 28.5 µM | 
O=C(NC1=C(N2CCSCC2)C(=O)c2ccccc2C1=O)c1ccccc1 | 13.2 µM | 
O=C1C(Nc2ccccc2)=C(N2CCCCC2)C(=O)c2ccccc21 | 8.69 µM | 
C=CCNC1=C(N2CCOCC2)C(=O)c2ccccc2C1=O | 6.79 µM | 
O=C(NC1=C(c2ccc(Oc3ccccc3)cc2)C(=O)c2ccccc2C1=O)c1ccccc1 | > 70 µM (inactive) | 
C=CCNC1=C(NS(=O)(=O)c2cccs2)C(=O)c2ccccc2C1=O | 24.4 µM | 
C=CCNC1=C(NS(=O)(=O)c2ccc(Br)cc2)C(=O)c2ccccc2C1=O | 24.4 µM | 
O=C(NC1=C(c2ccccc2)C(=O)c2ccccc2C1=O)c1ccccc1 | 20.6 µM | 
O=C(NC1=C(Cl)C(=O)c2ccccc2C1=O)c1ccccc1 | 4.73 µM | 
